Test results published in ChEMBL document CHEMBL5385966, “Synthesis and biological evaluation of new naphthalimide-thiourea derivatives as potent antimicrobial agents active against multidrug-resistant Staphylococcus aureus and Mycobacterium tuberculosis” (RSC Med Chem, 2024).
≈ marks a conversion by molar mass, not a printed value. Calls of active or inactive are those of the source. The rule behind the calls is not given here.

Legend:
Mycobacteroides chelonae = assay: Antimycobacterial activity against Mycobacteroides chelonae ATCC 35752 assessed as bacterial growth inhibition incubated for 72 hrs by resazurin dye based broth microdilution method; assay type: functional, organism-based
Procedure, shortened: (§1)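 Broth microdilution in Middlebrook 7H9 with 10% ADC-Tween-80 (0.2% glycerol, 0.05% Tween-80), inoculum ~10⁶ cfu/mL. Compounds came from 10 mg/mL DMSO stocks and were tested as two-fold serial dilutions at 37 °C, 7 days for M. tuberculosis H37Rv and 72 h for NTM. Growth was read visually with PrestoBlue resazurin dye; MIC was the lowest concentration preventing growth. Triplicate determinations, each in duplicate.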

Escherichia coli = assay: Antibacterial activity against Escherichia coli ATCC 25922 assessed as bacterial growth inhibition incubated for 16 to 18 hrs by CLSI based antibiotic susceptibility testing method; assay type: functional, organism-based; details: time 16-18 hrs
Procedure, shortened: (§2)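 Broth microdilution in cation-adjusted Mueller-Hinton broth. Compounds were tested at […], with levofloxacin as reference and medium-only controls. Plates were incubated at 37 °C for 16-18 h. MIC was the lowest concentration with no visible growth; three independent determinations, each in duplicate.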

Staphylococcus aureus [1] = assay: Antibacterial activity against methicillin/ceftriaxone/meropenem/gentamycin/linezolid-resistant Staphylococcus aureus NRS10119 clinical isolate assessed as bacterial growth inhibition incubated for 16 to 18 hrs by CLSI based antibiotic susceptibility testing method; assay type: functional; details: time 16-18 hrs; procedure, shortened: as §2
[2] = Selectivity index, ratio of CC50 for African green monkey Vero cells to MIC for Staphylococcus aureus ATCC 29213; assay type: toxicity, cell-based; details: read-out: Selectivity Index
[3] = tested on: Mycolicibacterium fortuitum; assay: Antimycobacterial activity against Mycobacterium fortuitum ATCC 6841 assessed as bacterial growth inhibition incubated for 72 hrs by resazurin dye based broth microdilution method; assay type: functional, organism-based; procedure, shortened: as §1
Staphylococcus aureus [4] = assay: Antibacterial activity against methicillin/ceftriaxone/meropenem/gentamycin/linezolid-resistant Staphylococcus aureus NRS10100 clinical isolate assessed as bacterial growth inhibition incubated for 16 to 18 hrs by CLSI based antibiotic susceptibility testing method; assay type: functional; details: time 16-18 hrs; procedure, shortened: as §2
Staphylococcus aureus [5] = assay: Antibacterial activity against methicillin/ceftriaxone-resistant Staphylococcus aureus NRS10194 clinical isolate assessed as bacterial growth inhibition incubated for 16 to 18 hrs by CLSI based antibiotic susceptibility testing method; assay type: functional; details: time 16-18 hrs; procedure, shortened: as §2
Staphylococcus aureus [6] = assay: Antibacterial activity against methicillin/ceftriaxone/meropenem-resistant Staphylococcus aureus NRS10191 clinical isolate assessed as bacterial growth inhibition incubated for 16 to 18 hrs by CLSI based antibiotic susceptibility testing method; assay type: functional; details: time 16-18 hrs; procedure, shortened: as §2
Acinetobacter baumannii = assay: Antibacterial activity against Acinetobacter baumannii BAA 1605 assessed as bacterial growth inhibition incubated for 16 to 18 hrs by CLSI based antibiotic susceptibility testing method; assay type: functional, organism-based; details: time 16-18 hrs; procedure, shortened: as §2
[7] = tested on: Mycobacterium tuberculosis; assay: Antimycobacterial activity against Mycobacterium tuberculosis H37Rv ATCC 27294 assessed as bacterial growth inhibition incubated for 7 days by resazurin dye based broth microdilution method; assay type: functional; details: H37Rv ATCC 27294, 168 h, time 7 day; procedure, shortened: as §1
Staphylococcus aureus [8] = assay: Antibacterial activity against methicillin-sensitive Staphylococcus aureus ATCC 29213 clinical isolate assessed as bacterial growth inhibition incubated for 16 to 18 hrs by CLSI based antibiotic susceptibility testing method; assay type: functional; details: time 16-18 hrs; procedure, shortened: as §2
Staphylococcus aureus [9] = assay: Antibacterial activity against methicillin/ceftriaxone/meropenem-resistant Staphylococcus aureus NRS10198 clinical isolate assessed as bacterial growth inhibition incubated for 16 to 18 hrs by CLSI based antibiotic susceptibility testing method; assay type: functional; details: time 16-18 hrs; procedure, shortened: as §2
Staphylococcus aureus [10] = assay: Antibacterial activity against methicillin/ceftriaxone/meropenem-resistant Staphylococcus aureus NRS10129 clinical isolate assessed as bacterial growth inhibition incubated for 16 to 18 hrs by CLSI based antibiotic susceptibility testing method; assay type: functional; details: time 16-18 hrs; procedure, shortened: as §2
Staphylococcus aureus [11] = assay: Antibacterial activity against methicillin/ceftriaxone/meropenem/gentamycin/vancomycin/teicoplanin-resistant Staphylococcus aureus VRS1 clinical isolate assessed as bacterial growth inhibition incubated for 16 to 18 hrs by CLSI based antibiotic susceptibility testing method; assay type: functional; details: time 16-18 hrs; procedure, shortened: as §2
Staphylococcus aureus [12] = assay: Antibacterial activity against methicillin/ceftriaxone/meropenem/vancomycin/teicoplanin-resistant Staphylococcus aureus VRS4 clinical isolate assessed as bacterial growth inhibition incubated for 16 to 18 hrs by CLSI based antibiotic susceptibility testing method; assay type: functional; details: time 16-18 hrs; procedure, shortened: as §2
Staphylococcus aureus [13] = assay: Antibacterial activity against methicillin/ceftriaxone/meropenem/vancomycin/teicoplanin-resistant Staphylococcus aureus VRS12 clinical isolate assessed as bacterial growth inhibition incubated for 16 to 18 hrs by CLSI based antibiotic susceptibility testing method; assay type: functional; details: time 16-18 hrs; procedure, shortened: as §2
[14] = Cytotoxicity against African green monkey Vero cells by MTT assay; assay type: toxicity, cell-based; details: chlorocebus sabaeus
Procedure, shortened: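 Vero cells were seeded at ~10³ per well at 37 °C, 5% CO2. After 24 h, compounds were added at 5-100 mg/L for 72 h. […] was added for 4 h, formazan was dissolved in DMSO and read at 540 nm. CC50 was taken as the lowest concentration reducing viability by 50%; doxorubicin was the positive control; triplicate.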

Staphylococcus aureus [15] = assay: Antibacterial activity against Staphylococcus aureus ATCC 29213 assessed as bacterial growth inhibition incubated for 16 to 18 hrs by CLSI based antibiotic susceptibility testing method; assay type: functional; details: time 16-18 hrs; procedure, shortened: as §2
Staphylococcus aureus [16] = assay: Antibacterial activity against methicillin/ceftriaxone/meropenem-resistant Staphylococcus aureus NRS10193 clinical isolate assessed as bacterial growth inhibition incubated for 16 to 18 hrs by CLSI based antibiotic susceptibility testing method; assay type: functional; details: time 16-18 hrs; procedure, shortened: as §2
Klebsiella pneumoniae = assay: Antibacterial activity against Klebsiella pneumoniae BAA 1705 assessed as bacterial growth inhibition incubated for 16 to 18 hrs by CLSI based antibiotic susceptibility testing method; assay type: functional, organism-based; details: time 16-18 hrs; procedure, shortened: as §2
Staphylococcus aureus [17] = assay: Antibacterial activity against methicillin/ceftriaxone/meropenem-resistant Staphylococcus aureus NRS10186 clinical isolate assessed as bacterial growth inhibition incubated for 16 to 18 hrs by CLSI based antibiotic susceptibility testing method; assay type: functional; details: time 16-18 hrs; procedure, shortened: as §2
Staphylococcus aureus [18] = assay: Antibacterial activity against methicillin/ceftriaxone/meropenem-resistant Staphylococcus aureus NRS10192 clinical isolate assessed as bacterial growth inhibition incubated for 16 to 18 hrs by CLSI based antibiotic susceptibility testing method; assay type: functional; details: time 16-18 hrs; procedure, shortened: as §2
[19] = tested on: Mycobacteroides abscessus; assay: Antimycobacterial activity against Mycobacterium abscessus ATCC 19977 assessed as bacterial growth inhibition incubated for 72 hrs by resazurin dye based broth microdilution method; assay type: functional, organism-based; procedure, shortened: as §1
Pseudomonas aeruginosa = assay: Antibacterial activity against Pseudomonas aeruginosa ATCC 27853 assessed as bacterial growth inhibition incubated for 16 to 18 hrs by CLSI based antibiotic susceptibility testing method; assay type: functional, organism-based; details: time 16-18 hrs; procedure, shortened: as §2

SMILES	growth inhibition (GI) (Mycobacteroides chelonae)	growth inhibition (GI) (Escherichia coli)	MIC (Staphylococcus aureus [1]) [µg/mL]	growth inhibition (GI) [3]	MIC (Staphylococcus aureus [4]) [µg/mL]	MIC (Staphylococcus aureus [5]) [µg/mL]	MIC (Staphylococcus aureus [6]) [µg/mL]	growth inhibition (GI) (Acinetobacter baumannii)	MIC [7] [µg/mL]	MIC (Staphylococcus aureus [8]) [µg/mL]	MIC (Staphylococcus aureus [9]) [µg/mL]	MIC (Staphylococcus aureus [10]) [µg/mL]	MIC (Staphylococcus aureus [11]) [µg/mL]	MIC (Staphylococcus aureus [12]) [µg/mL]	MIC (Staphylococcus aureus [13]) [µg/mL]	MIC (Staphylococcus aureus [15]) [µg/mL]	MIC (Staphylococcus aureus [16]) [µg/mL]	growth inhibition (GI) (Klebsiella pneumoniae)	MIC (Staphylococcus aureus [17]) [µg/mL]	MIC (Staphylococcus aureus [18]) [µg/mL]	other results
O=C(CN1C(=O)c2cccc3cccc(c23)C1=O)NC1CCN(C(=S)Nc2ccccc2)CC1	inactive	inactive	2 (≈ 4.23 µM)	inactive	4 (≈ 8.46 µM)	4 (≈ 8.46 µM)	2 (≈ 4.23 µM)	inactive	> 64	4 (≈ 8.46 µM)	2 (≈ 4.23 µM)	4 (≈ 8.46 µM)	2 (≈ 4.23 µM)	2 (≈ 4.23 µM)	4 (≈ 8.46 µM)	4 (≈ 8.46 µM)	2 (≈ 4.23 µM)	inactive	2 (≈ 4.23 µM)	1 (≈ 2.12 µM)	selectivity ratio [2]: > 50; CC50 [14]: > 200 µg/mL; growth inhibition (GI) [19]: inactive; growth inhibition (GI) (Pseudomonas aeruginosa): inactive
O=C(CN1C(=O)c2cccc3cccc(c23)C1=O)N1CCC(NC(=S)NC2CCCCC2)CC1	inactive	inactive	0.125 (≈ 0.261 µM)	inactive	0.125 (≈ 0.261 µM)	0.125 (≈ 0.261 µM)	0.125 (≈ 0.261 µM)	inactive	> 64	0.125 (≈ 0.261 µM)	0.125 (≈ 0.261 µM)	0.125 (≈ 0.261 µM)	0.125 (≈ 0.261 µM)	0.125 (≈ 0.261 µM)	0.125 (≈ 0.261 µM)	0.125 (≈ 0.261 µM)	0.125 (≈ 0.261 µM)	inactive	0.125 (≈ 0.261 µM)	0.125 (≈ 0.261 µM)	selectivity ratio [2]: > 800; CC50 [14]: > 100 µg/mL; growth inhibition (GI) [19]: inactive; growth inhibition (GI) (Pseudomonas aeruginosa): inactive
C[C@@H](O)[C@H]1C(=O)N2C(C(=O)O)=C(S[C@@H]3CN[C@H](C(=O)N(C)C)C3)[C@H](C)[C@H]12 [MEROPENEM]			64 (≈ 167 µM)		32 (≈ 83.4 µM)	1 (≈ 2.61 µM)	64 (≈ 167 µM)			0.125 (≈ 0.326 µM)	64 (≈ 167 µM)	2 (≈ 5.22 µM)	64 (≈ 167 µM)	64 (≈ 167 µM)	8 (≈ 20.9 µM)		64 (≈ 167 µM)		4 (≈ 10.4 µM)	4 (≈ 10.4 µM)	
O=C1c2cccc3cccc(c23)C(=O)N1CCN1CCN(C(=S)Nc2ccccc2)CC1	inactive	inactive	4 (≈ 9 µM)	inactive	4 (≈ 9 µM)	4 (≈ 9 µM)	2 (≈ 4.5 µM)	inactive	> 64	4 (≈ 9 µM)	2 (≈ 4.5 µM)	4 (≈ 9 µM)	4 (≈ 9 µM)	2 (≈ 4.5 µM)	4 (≈ 9 µM)	2 (≈ 4.5 µM)	2 (≈ 4.5 µM)	inactive	4 (≈ 9 µM)	2 (≈ 4.5 µM)	selectivity ratio [2]: > 50; CC50 [14]: > 100 µg/mL; growth inhibition (GI) [19]: inactive; growth inhibition (GI) (Pseudomonas aeruginosa): inactive
C[C@H]1COc2c(N3CCN(C)CC3)c(F)cc3c(=O)c(C(=O)O)cn1c23 [LEVOFLOXACIN ANHYDROUS]	inactive	inactive	16 (≈ 44.3 µM)	inactive	0.125 (≈ 0.346 µM)	0.125 (≈ 0.346 µM)	16 (≈ 44.3 µM)	inactive	0.6 (≈ 1.66 µM)	0.25 (≈ 0.692 µM)	32 (≈ 88.6 µM)	0.25 (≈ 0.692 µM)	32 (≈ 88.6 µM)	> 64	32 (≈ 88.6 µM)	0.063 (≈ 0.174 µM)	32 (≈ 88.6 µM)	inactive	4 (≈ 11.1 µM)	8 (≈ 22.1 µM)	growth inhibition (GI) [19]: inactive; growth inhibition (GI) (Pseudomonas aeruginosa): inactive
